How the values were obtained:
Rattus norvegicus [1] = assay: Biodistribution in uterus / blood of immature female rat after 3 hour administration of 3 micro Ci (111 kBq) in the absence of 60 microg estradiol; type: ADME, organism-based; details: in vivo
Method in brief: (§1)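 Same in vivo procedure: immature female Long Evans rats (21–24 days), three to five per group, 3 μCi (111 kBq) tracer i.v. via tail vein in 9% ethanol/saline/1% Tween-80, ± 60 μg estradiol co-injected at 1 h. Uterus %ID/g (gamma counting) divided by blood, or by nontarget organ (muscle, spleen, lungs), %ID/g to give ratios.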

Rattus norvegicus [2] = assay: Biodistribution in spleen of immature female rat after 5 hour administration of 3 micro Ci (111 kBq) in the absence of 60 microg estradiol; type: ADME, organism-based; details: in vivo
Method in brief: (§2)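 Immature female Long Evans rats (21–24 days, 45–70 g), three to five per group, given 125I-labeled steroid (3 μCi, 111 kBq) by lateral tail vein without anesthesia. Vehicle: ethanol diluted in saline with 1% Tween-80, final ethanol 9%, 0.22 μm filtered. +E2 groups received 60 μg unlabeled estradiol co-injected. Killed under ether at set times; tissues KCl-washed, blotted, weighed, gamma counted; %ID/g, mean with SE.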

Rattus norvegicus [3] = assay: Biodistribution in liver of immature female rat after 5 hour administration of 3 micro Ci (111 kBq) in the absence of 60 microg estradiol; type: ADME, organism-based; details: in vivo
Method in brief: (§3)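 Immature female Long Evans rats (21–24 days, 45–70 g), unanesthetized in retention cages, given 3 µCi (111 kBq) 125I-labeled steroid i.v. via lateral tail vein. Vehicle was ethanol diluted in saline containing 1% Tween-80, giving 9% ethanol final. The blocking group received 60 µg unlabeled estradiol co-injected. Rats were killed under ether by axillary bleeding, and tissues were KCl-washed and gamma-counted. Data are %ID/g, mean ± SE, n=3–5.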

Rattus norvegicus [4] = assay: Biodistribution in muscle of immature female rat after 3 hour administration of 3 micro Ci (111 kBq) in the absence of 60 microg estradiol; type: ADME, organism-based, Muscle tissue; details: in vivo; method in brief: as §2
Rattus norvegicus [5] = assay: Biodistribution in kidney of immature female rat after 1 hr administration of 3 micro Ci (111 kBq) in the absence of 60 microg estradiol; type: ADME, organism-based; details: in vivo; method in brief: as §3
Rattus norvegicus [6] = assay: Biodistribution in uterus / blood of immature female rat after 5 hour administration of 3 micro Ci (111 kBq) in the absence of 60 microg estradiol; type: ADME, organism-based; details: in vivo; method in brief: as §1
Rattus norvegicus [7] = assay: Biodistribution in blood of immature female rat after 12 hour administration of 3 micro Ci (111 kBq) in the absence of 60 microg estradiol; type: ADME, organism-based; details: in vivo; method in brief: as §3
Rattus norvegicus [8] = assay: Biodistribution in kidney of immature female rat after 3 hour administration of 3 micro Ci (111 kBq) in the absence of 60 microg estradiol; type: ADME, organism-based; details: in vivo; method in brief: as §3
Rattus norvegicus [9] = assay: Biodistribution in spleen of immature female rat after 1 hr administration of 3 micro Ci (111 kBq) in the absence of 60 microg estradiol; type: ADME, organism-based; details: in vivo; method in brief: as §2
Rattus norvegicus [10] = assay: Biodistribution in thyroid of immature female rat after 12 hour administration of 3 micro Ci (111 kBq) in the absence of 60 microg estradiol; type: ADME, organism-based, Thyroid gland; details: in vivo; method in brief: as §2
Rattus norvegicus [11] = assay: Biodistribution in kidney of immature female rat after 5 hour administration of 3 micro Ci (111 kBq) in the absence of 60 microg estradiol; type: ADME, organism-based; details: in vivo; method in brief: as §3
Rattus norvegicus [12] = assay: Biodistribution in fat of immature female rat after 5 hour administration of 3 micro Ci (111 kBq) in the absence of 60 microg estradiol; type: ADME, organism-based, Adipose tissue; details: in vivo; method in brief: as §3
Rattus norvegicus [13] = assay: Biodistribution in fat of immature female rat after 1 hr administration of 3 micro Ci (111 kBq) in the presence of (+E2); type: ADME, organism-based, Adipose tissue; details: in vivo; method in brief: as §3
Rattus norvegicus [14] = assay: Biodistribution in thyroid of immature female rat after 1 hr administration of 3 micro Ci (111 kBq) in the absence of 60 microg estradiol; type: ADME, organism-based, Thyroid gland; details: in vivo; method in brief: as §2
Rattus norvegicus [15] = assay: Biodistribution in uterus of immature female rat after 1 hr administration of 3 micro Ci (111 kBq) in the absence of 60 microg estradiol; type: ADME, organism-based; details: in vivo
Method in brief: (§4)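 Immature female Long Evans rats (21–24 days, 45–70 g), 3–5 per group, unanesthetized in retention cages, given 3 μCi (111 kBq) 125I-labeled steroid by lateral tail vein. Vehicle: ethanol diluted with saline containing 1% Tween-80, final ethanol 9%. +E2 group co-injected 60 μg unlabeled estradiol (1 h only). Killed under ether; tissues KCl-washed, weighed, gamma-counted. Output: %ID/g (mean, SE) and uterus to blood or nontarget (muscle, spleen, lungs) ratios.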

Rattus norvegicus [16] = assay: Biodistribution in muscle of immature female rat after 1 hr administration of 3 micro Ci (111 kBq) in the absence of 60 microg estradiol; type: ADME, organism-based, Muscle tissue; details: in vivo; method in brief: as §2
Rattus norvegicus [17] = assay: Biodistribution in lungs of immature female rat after 5 hour administration of 3 micro Ci (111 kBq) in the absence of 60 microg estradiol; type: ADME, organism-based, Lung; details: in vivo; method in brief: as §2
Rattus norvegicus [18] = assay: Biodistribution in uterus / spleen, muscle, lungs of immature female rat after 1 hr administration of 3 micro Ci (111 kBq) in the presence of (+E2); type: ADME, organism-based; details: in vivo; method in brief: as §1
Rattus norvegicus [19] = assay: Biodistribution in blood of immature female rat after 1 hr administration of 3 micro Ci (111 kBq) in the presence of (+E2); type: ADME, organism-based; details: in vivo; method in brief: as §3
Rattus norvegicus [20] = assay: Biodistribution in blood of immature female rat after 1 hr administration of 3 micro Ci (111 kBq) in the absence of 60 microg estradiol; type: ADME, organism-based; details: in vivo; method in brief: as §3
Rattus norvegicus [21] = assay: Biodistribution in fat of immature female rat after 12 hour administration of 3 micro Ci (111 kBq) in the absence of 60 microg estradiol; type: ADME, organism-based, Adipose tissue; details: in vivo; method in brief: as §3
Rattus norvegicus [22] = assay: Biodistribution in uterus / spleen, muscle, lungs of immature female rat after 3 hour administration of 3 micro Ci (111 kBq) in the absence of 60 microg estradiol; type: ADME, organism-based; details: in vivo; method in brief: as §4
Rattus norvegicus [23] = assay: Biodistribution in muscle of immature female rat after 12 hour administration of 3 micro Ci (111 kBq) in the absence of 60 microg estradiol; type: ADME, organism-based, Muscle tissue; details: in vivo; method in brief: as §2
Rattus norvegicus [24] = assay: Biodistribution in thyroid of immature female rat after 3 hour administration of 3 micro Ci (111 kBq) in the absence of 60 microg estradiol; type: ADME, organism-based, Thyroid gland; details: in vivo; method in brief: as §2
Rattus norvegicus [25] = assay: Biodistribution in uterus / blood of immature female rat after 1 hr administration of 3 micro Ci (111 kBq) in the presence of (+E2); type: ADME, organism-based; details: in vivo; method in brief: as §1
Rattus norvegicus [26] = assay: Biodistribution in lungs of immature female rat after 1 hr administration of 3 micro Ci (111 kBq) in the absence of 60 microg estradiol; type: ADME, organism-based, Lung; details: in vivo; method in brief: as §3
Rattus norvegicus [27] = assay: Biodistribution in spleen of immature female rat after 12 hour administration of 3 micro Ci (111 kBq) in the absence of 60 microg estradiol; type: ADME, organism-based; details: in vivo; method in brief: as §2
Rattus norvegicus [28] = assay: Biodistribution in fat of immature female rat after 1 hr administration of 3 micro Ci (111 kBq) in the absence of 60 microg estradiol; type: ADME, organism-based, Adipose tissue; details: in vivo; method in brief: as §3
Rattus norvegicus [29] = assay: Biodistribution in lungs of immature female rat after 12 hour administration of 3 micro Ci (111 kBq) in the absence of 60 microg estradiol; type: ADME, organism-based, Lung; details: in vivo; method in brief: as §2
[30] = target: Estrogen receptor (Mus musculus) (UniProt O08537+P19785); assay: Relative binding affinity (RBA) against murine cytoplasmic estrogen receptor incubated at 0-4 degree Celsius for 18 hours; type: protein assay
Method in brief: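 Competitive binding on murine uterine cytoplasmic extract with 20 nM [3H]estradiol and competitor steroids at 2 nM–20 μM, incubated 18 h at 0–4 °C. RBA = 100 × ratio of […] concentration giving 50% competition for specific binding. Mean of three experiments with SD.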

Sequence of Estrogen receptor (Mus musculus) (O08537 whole entry, looked up): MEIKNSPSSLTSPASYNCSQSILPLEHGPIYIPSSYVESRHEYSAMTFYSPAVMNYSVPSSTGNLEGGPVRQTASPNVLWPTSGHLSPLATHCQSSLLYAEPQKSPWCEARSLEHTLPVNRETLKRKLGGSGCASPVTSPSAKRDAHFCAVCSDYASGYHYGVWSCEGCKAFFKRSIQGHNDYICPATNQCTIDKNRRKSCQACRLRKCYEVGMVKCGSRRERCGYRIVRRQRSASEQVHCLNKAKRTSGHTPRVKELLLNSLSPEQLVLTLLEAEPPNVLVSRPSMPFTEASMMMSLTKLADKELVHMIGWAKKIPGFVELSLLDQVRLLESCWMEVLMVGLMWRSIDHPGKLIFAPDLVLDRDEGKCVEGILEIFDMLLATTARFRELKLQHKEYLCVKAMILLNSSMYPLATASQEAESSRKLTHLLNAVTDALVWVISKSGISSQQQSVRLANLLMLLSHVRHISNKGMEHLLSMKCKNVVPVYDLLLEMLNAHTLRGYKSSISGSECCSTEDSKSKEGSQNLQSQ
Sequence of Estrogen receptor (Mus musculus) (P19785 whole entry, looked up): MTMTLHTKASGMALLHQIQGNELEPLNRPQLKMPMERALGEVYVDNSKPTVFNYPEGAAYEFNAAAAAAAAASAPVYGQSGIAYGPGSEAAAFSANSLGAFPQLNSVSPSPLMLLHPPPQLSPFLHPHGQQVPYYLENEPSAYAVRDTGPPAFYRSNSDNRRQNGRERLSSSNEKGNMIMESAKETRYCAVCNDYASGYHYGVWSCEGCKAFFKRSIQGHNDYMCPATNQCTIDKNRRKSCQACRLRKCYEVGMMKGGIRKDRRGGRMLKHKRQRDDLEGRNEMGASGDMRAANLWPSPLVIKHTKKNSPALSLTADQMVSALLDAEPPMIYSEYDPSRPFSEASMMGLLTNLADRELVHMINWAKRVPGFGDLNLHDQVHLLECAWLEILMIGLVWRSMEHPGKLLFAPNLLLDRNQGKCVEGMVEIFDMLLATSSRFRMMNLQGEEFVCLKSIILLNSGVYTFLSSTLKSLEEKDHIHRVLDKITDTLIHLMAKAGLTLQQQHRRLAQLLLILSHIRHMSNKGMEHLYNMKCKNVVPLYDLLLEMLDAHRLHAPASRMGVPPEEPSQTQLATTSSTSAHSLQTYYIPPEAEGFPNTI

| Structure (SMILES) | uterus to blood %ID/g ratio (unitless) (Rattus norvegicus [1]) | ID/g (Rattus norvegicus [2]) | ID/g (Rattus norvegicus [3]) | ID/g (Rattus norvegicus [4]) | ID/g (Rattus norvegicus [5]) | uterus to blood ratio (Rattus norvegicus [6]) | ID/g (Rattus norvegicus [7]) | ID/g (Rattus norvegicus [8]) | ID/g (Rattus norvegicus [9]) | ID/g (Rattus norvegicus [10]) | ID/g (Rattus norvegicus [11]) | ID/g (Rattus norvegicus [12]) | ID/g (Rattus norvegicus [13]) | ID/g (Rattus norvegicus [14]) | ID/g (Rattus norvegicus [15]) | ID/g (Rattus norvegicus [16]) | ID/g (Rattus norvegicus [17]) | uterus-to-nontarget tissue uptake ratio (Rattus norvegicus [18]) | ID/g (Rattus norvegicus [19]) | ID/g (Rattus norvegicus [20]) | further results |
| --- | --- | --- | --- | --- | --- | --- | --- | --- | --- | --- | --- | --- | --- | --- | --- | --- | --- | --- | --- | --- | --- |
| C[C@]12CC[C@@H]3c4ccc(O)c(F)c4CC[C@H]3[C@@H]1CC[C@@]2(O)/C=C\I | 17.08% | 0.4% | 1.64% | 0.82% | 1.87% | 22.6% | 0.24% | 0.82% | 1.02% | 488% | 0.58% | 1.71% | 3.41% | 42.2% | 10.44% | 1.26% | 0.56% | 1.21% | 0.55% | 0.71% | ID/g (Rattus norvegicus [21]): 0.75%; Uterus to nontarget tissue (spleen, muscle, lungs) uptake ratio (Rattus norvegicus [22]): 12.16%; ID/g (Rattus norvegicus [23]): 0.37%; ID/g (Rattus norvegicus [24]): 87.39%; uterus/blood %ID/g ratio (Rattus norvegicus [25]): 1.65%; ID/g (Rattus norvegicus [26]): 1.89%; ID/g (Rattus norvegicus [27]): 0.43%; ID/g (Rattus norvegicus [28]): 4.3%; ID/g (Rattus norvegicus [29]): 0.8%; RBA [30]: 66.9 |
| CO[C@H]1C[C@@]2(C)[C@@H](CC[C@@]2(O)/C=C/I)[C@@H]2CCc3cc(O)c(F)cc3[C@H]21 | 8.28% | 0.82% | 3.11% | 0.56% | 1.44% | 12.41% | 0.11% | 0.96% | 0.83% | 571% | 1.52% | 1.57% | 4.31% | 224% | 4.41% | 0.87% | 0.51% | 0.86% | 0.51% | 0.45% | ID/g (Rattus norvegicus [21]): 0.45%; Uterus to nontarget tissue (spleen, muscle, lungs) uptake ratio (Rattus norvegicus [22]): 8.2%; ID/g (Rattus norvegicus [23]): 0.07%; ID/g (Rattus norvegicus [24]): 355%; uterus/blood %ID/g ratio (Rattus norvegicus [25]): 1.6%; ID/g (Rattus norvegicus [26]): 0.95%; ID/g (Rattus norvegicus [27]): 0.18%; ID/g (Rattus norvegicus [28]): 3.34%; ID/g (Rattus norvegicus [29]): 0.13%; RBA [30]: 13.5 |
| C[C@@H]1Cc2cc(O)c(F)cc2[C@H]2CC[C@@]3(C)[C@@H](CC[C@@]3(O)/C=C\I)[C@H]12 | 14.81% | 0.51% | 2.51% | 0.32% | 1.11% | 11.08% | 0.32% | 0.69% | 1.12% | 745% | 0.54% | 2.2% | 1.58% | 205% | 3.76% | 0.53% | 0.37% | 0.76% | 0.32% | 0.45% | ID/g (Rattus norvegicus [21]): 0.84%; Uterus to nontarget tissue (spleen, muscle, lungs) uptake ratio (Rattus norvegicus [22]): 7.35%; ID/g (Rattus norvegicus [23]): 0.19%; ID/g (Rattus norvegicus [24]): 202%; uterus/blood %ID/g ratio (Rattus norvegicus [25]): 1.2%; ID/g (Rattus norvegicus [26]): 0.56%; ID/g (Rattus norvegicus [27]): 0.47%; ID/g (Rattus norvegicus [28]): 2.02%; ID/g (Rattus norvegicus [29]): 0.25%; RBA [30]: 28.6 |
| C[C@@H]1Cc2cc(O)c(F)cc2[C@H]2CC[C@@]3(C)[C@@H](CC[C@@]3(O)/C=C/I)[C@H]12 | 4.11% | 0.18% | 1.38% | 0.15% | 0.63% | 3.69% | 0.12% | 0.29% | 0.31% | 446% | 0.26% | 1.28% | 1.48% | 78% | 1.03% | 0.61% | 0.22% | 1.09% | 0.29% | 0.29% | ID/g (Rattus norvegicus [21]): 0.92%; Uterus to nontarget tissue (spleen, muscle, lungs) uptake ratio (Rattus norvegicus [22]): 3%; ID/g (Rattus norvegicus [23]): 0.17%; ID/g (Rattus norvegicus [24]): 197%; uterus/blood %ID/g ratio (Rattus norvegicus [25]): 1.34%; ID/g (Rattus norvegicus [26]): 0.54%; ID/g (Rattus norvegicus [27]): 0.12%; ID/g (Rattus norvegicus [28]): 1.5%; ID/g (Rattus norvegicus [29]): 0.12%; RBA [30]: 12.1 |

From ChEMBL document CHEMBL1126849, “Synthesis of A-ring fluorinated derivatives of (17 alpha,20E/Z)-[125I]iodovinylestradiols: effect on receptor binding and receptor-mediated target tissue uptake” (J Med Chem, 1993)
